Measured values from ChEMBL document CHEMBL1629492 (Eur J Med Chem, 2010).

How the values were obtained:
[1] = target: T1, Alpha-1B adrenergic receptor (Homo sapiens, UniProt P35368); assay: Displacement of [3H]prazosin from human Alpha-1B adrenoceptor expressed in CHO cells; assay type: cell-based
T1 sequence (P35368 whole entry): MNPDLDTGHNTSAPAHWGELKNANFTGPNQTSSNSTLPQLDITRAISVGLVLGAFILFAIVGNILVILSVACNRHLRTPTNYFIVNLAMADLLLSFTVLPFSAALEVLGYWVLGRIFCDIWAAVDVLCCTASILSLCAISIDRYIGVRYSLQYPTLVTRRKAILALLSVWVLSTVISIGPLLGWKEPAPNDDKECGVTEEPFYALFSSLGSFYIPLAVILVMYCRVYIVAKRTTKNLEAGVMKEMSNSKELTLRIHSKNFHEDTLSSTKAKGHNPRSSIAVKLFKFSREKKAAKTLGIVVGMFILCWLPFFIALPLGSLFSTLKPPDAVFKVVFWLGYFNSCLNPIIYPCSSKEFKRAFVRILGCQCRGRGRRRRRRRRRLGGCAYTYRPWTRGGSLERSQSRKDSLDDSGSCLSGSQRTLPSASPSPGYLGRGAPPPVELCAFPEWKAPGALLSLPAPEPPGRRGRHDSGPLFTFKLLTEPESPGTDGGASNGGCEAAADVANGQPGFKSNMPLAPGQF
Summary of the method: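 Membranes ([…], as printed) from CHO cells stably expressing the cloned human α1b subtype were incubated with 0.1–0.4 nM [³H]prazosin and competitor (1 pM up to the top concentration) in 50 mM Tris-HCl, pH 7.4, for 30 min at 25 °C. Non-specific binding was defined with phentolamine, and incubations ended by filtration. Ki was derived from IC50 by Cheng–Prusoff. Reported as pKi from 2–3 triplicate experiments.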

[2] = target: T2, Alpha-1D adrenergic receptor (Homo sapiens, UniProt P25100); assay: Displacement of [3H]prazosin from human Alpha-1D adrenoceptor expressed in CHO cells; assay type: cell-based
T2 sequence (P25100 whole entry): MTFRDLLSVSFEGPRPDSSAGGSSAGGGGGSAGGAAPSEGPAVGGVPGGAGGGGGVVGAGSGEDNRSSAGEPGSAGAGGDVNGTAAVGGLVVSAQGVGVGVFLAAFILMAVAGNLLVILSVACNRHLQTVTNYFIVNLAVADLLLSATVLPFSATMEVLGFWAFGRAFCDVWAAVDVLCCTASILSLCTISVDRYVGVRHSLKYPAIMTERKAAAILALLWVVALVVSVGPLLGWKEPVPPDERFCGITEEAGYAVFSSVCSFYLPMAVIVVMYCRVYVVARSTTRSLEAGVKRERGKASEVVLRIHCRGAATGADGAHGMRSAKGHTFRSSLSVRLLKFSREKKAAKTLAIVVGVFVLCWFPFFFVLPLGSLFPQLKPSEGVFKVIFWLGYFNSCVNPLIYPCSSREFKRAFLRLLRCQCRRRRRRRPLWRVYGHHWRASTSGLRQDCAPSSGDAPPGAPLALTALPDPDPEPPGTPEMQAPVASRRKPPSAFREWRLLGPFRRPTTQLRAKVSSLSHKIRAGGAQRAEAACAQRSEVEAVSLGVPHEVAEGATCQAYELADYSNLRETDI
Summary of the method: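 Membranes ([…], as printed) from CHO cells stably expressing the cloned human α1d subtype were incubated with 0.1–0.4 nM [³H]prazosin and competing drug (1 pM upward) in 50 mM Tris-HCl, pH 7.4, for 30 min at 25 °C. Phentolamine defined non-specific binding. IC50 was converted to Ki by Cheng–Prusoff. Reported as pKi from 2–3 triplicate experiments.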

[3] = Selectivity ratio of Ki for human alpha1A adrenoceptor to Ki for human Alpha-1B adrenoceptor
Summary of the method: (§1)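 Subtype selectivity is the antilog of the difference between pKi values, from [³H]prazosin displacement (0.1–0.4 nM, 30 min, 25 °C, pH 7.4) at cloned human α1a, α1b and α1d receptors in CHO membranes. Ki values came from IC50 via Cheng–Prusoff.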

[4] = Selectivity ratio of Ki for human alpha1A adrenoceptor to Ki for human Alpha-1D adrenoceptor; summary of the method: as §1
[5] = target: T3, Alpha-1D adrenergic receptor (Rattus norvegicus, UniProt P23944); assay: Antagonist activity at Alpha-1D adrenoceptor in Wistar rat thoracic aorta assessed as noradrenaline induced contractions after 30 mins
T3 sequence (P23944 whole entry): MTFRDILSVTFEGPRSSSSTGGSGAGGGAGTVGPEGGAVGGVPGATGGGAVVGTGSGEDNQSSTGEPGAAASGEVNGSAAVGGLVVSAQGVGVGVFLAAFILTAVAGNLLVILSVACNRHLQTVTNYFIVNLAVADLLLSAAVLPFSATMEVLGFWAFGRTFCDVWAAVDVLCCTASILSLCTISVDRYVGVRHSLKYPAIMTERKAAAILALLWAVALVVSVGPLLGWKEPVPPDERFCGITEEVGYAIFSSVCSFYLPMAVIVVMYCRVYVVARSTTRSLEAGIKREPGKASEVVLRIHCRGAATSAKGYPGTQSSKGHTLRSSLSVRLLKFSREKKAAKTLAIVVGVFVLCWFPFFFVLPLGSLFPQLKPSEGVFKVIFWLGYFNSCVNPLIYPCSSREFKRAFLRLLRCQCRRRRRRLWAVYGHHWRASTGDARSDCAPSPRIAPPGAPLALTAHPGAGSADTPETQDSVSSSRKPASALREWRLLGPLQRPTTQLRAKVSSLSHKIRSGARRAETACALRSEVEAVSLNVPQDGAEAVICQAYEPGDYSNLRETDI

Rattus norvegicus [6] = species on record: Rattus norvegicus; assay: Selectivity ratio of EC50 for alpha1A adrenoceptor in Wistar rat vas deferens to EC50 for Alpha-1B adrenoceptor in Wistar rat spleen; assay type: tissue-based
Rattus norvegicus [7] = species on record: Rattus norvegicus; assay: Selectivity ratio of EC50 for alpha1A adrenoceptor in Wistar rat vas deferens to EC50 for Alpha-1D adrenoceptor in Wistar rat thoracic aorta; assay type: tissue-based
Rattus norvegicus [8] = species on record: Rattus norvegicus; assay: Selectivity ratio of EC50 for alpha1A adrenoceptor in Wistar rat vas deferens to Ki for Alpha-1B adrenoceptor in Wistar rat spleen; assay type: tissue-based
Rattus norvegicus [9] = species on record: Rattus norvegicus; assay: Selectivity ratio of EC50 for alpha1D adrenoceptor in Wistar rat thoracic aorta to Ki for Alpha-1B adrenoceptor in Wistar rat spleen; assay type: tissue-based

SMILES	Ki [1] [nM]	Ki [2] [nM]	Ki ratio [3]	Ki ratio [4]	Kb [5] [nM]	Selectivity ratio (Rattus norvegicus [6])	Selectivity ratio (Rattus norvegicus [7])	Selectivity ratio (Rattus norvegicus [8])	Selectivity ratio (Rattus norvegicus [9])
COc1ccc(C[C@@H](C)NCCOc2ccccc2OCC(F)(F)F)cc1S(N)(=O)=O	5.5	0.955	9	2	0.955	4	4	4	1
COc1ccc(C[C@@H](C)NCCOc2ccccc2OC(C)C)cc1S(N)(=O)=O	1.91	0.245	5	0.7	0.501	7	2	7	3
COc1ccc(C[C@@H](C)NC[C@H]2Oc3ccccc3O[C@H]2C)cc1S(N)(=O)=O	67.6	17.4	4	0.9	60.3	1	2	1	0.5
COc1ccc(C[C@@H](C)NC[C@@H]2Oc3ccccc3O[C@@H]2C)cc1S(N)(=O)=O	31.6	15.5	3	1	21.4	1	1	1	0.8
COc1ccc(C[C@@H](C)NCCOc2ccccc2OCc2ccccc2)cc1S(N)(=O)=O	2.09	0.324	6	0.9	–	12	3	12	4
